Measured values: BindingDB's records for doi:10.1016/j.bmc.2013.04.054 (Northwestern University, 2013)

Biological target: Voltage-dependent L-type calcium channel subunit alpha-1C (Oryctolagus cuniculus, UniProt P15381)
Assay: Antagonist activity at rabbit voltage-dependent L-type calcium channel Cav1.2alpha-1C expressed in HEK293 cells by FLIPR assay
Summary of the method: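 HEK293 lines stably expressing rat CaV1.3α1D or rabbit CaV1.2α1C, with rat CaVβ3 and rat CaVα2δ-1 cDNAs used in construction. Calcium influx was read by Fluo-8 fluorescence on a FLIPR Tetra. […] The selectivity ratio is CaV1.3 IC50 over CaV1.2 IC50.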

Chain of Voltage-dependent L-type calcium channel subunit alpha-1C (P15381 whole entry): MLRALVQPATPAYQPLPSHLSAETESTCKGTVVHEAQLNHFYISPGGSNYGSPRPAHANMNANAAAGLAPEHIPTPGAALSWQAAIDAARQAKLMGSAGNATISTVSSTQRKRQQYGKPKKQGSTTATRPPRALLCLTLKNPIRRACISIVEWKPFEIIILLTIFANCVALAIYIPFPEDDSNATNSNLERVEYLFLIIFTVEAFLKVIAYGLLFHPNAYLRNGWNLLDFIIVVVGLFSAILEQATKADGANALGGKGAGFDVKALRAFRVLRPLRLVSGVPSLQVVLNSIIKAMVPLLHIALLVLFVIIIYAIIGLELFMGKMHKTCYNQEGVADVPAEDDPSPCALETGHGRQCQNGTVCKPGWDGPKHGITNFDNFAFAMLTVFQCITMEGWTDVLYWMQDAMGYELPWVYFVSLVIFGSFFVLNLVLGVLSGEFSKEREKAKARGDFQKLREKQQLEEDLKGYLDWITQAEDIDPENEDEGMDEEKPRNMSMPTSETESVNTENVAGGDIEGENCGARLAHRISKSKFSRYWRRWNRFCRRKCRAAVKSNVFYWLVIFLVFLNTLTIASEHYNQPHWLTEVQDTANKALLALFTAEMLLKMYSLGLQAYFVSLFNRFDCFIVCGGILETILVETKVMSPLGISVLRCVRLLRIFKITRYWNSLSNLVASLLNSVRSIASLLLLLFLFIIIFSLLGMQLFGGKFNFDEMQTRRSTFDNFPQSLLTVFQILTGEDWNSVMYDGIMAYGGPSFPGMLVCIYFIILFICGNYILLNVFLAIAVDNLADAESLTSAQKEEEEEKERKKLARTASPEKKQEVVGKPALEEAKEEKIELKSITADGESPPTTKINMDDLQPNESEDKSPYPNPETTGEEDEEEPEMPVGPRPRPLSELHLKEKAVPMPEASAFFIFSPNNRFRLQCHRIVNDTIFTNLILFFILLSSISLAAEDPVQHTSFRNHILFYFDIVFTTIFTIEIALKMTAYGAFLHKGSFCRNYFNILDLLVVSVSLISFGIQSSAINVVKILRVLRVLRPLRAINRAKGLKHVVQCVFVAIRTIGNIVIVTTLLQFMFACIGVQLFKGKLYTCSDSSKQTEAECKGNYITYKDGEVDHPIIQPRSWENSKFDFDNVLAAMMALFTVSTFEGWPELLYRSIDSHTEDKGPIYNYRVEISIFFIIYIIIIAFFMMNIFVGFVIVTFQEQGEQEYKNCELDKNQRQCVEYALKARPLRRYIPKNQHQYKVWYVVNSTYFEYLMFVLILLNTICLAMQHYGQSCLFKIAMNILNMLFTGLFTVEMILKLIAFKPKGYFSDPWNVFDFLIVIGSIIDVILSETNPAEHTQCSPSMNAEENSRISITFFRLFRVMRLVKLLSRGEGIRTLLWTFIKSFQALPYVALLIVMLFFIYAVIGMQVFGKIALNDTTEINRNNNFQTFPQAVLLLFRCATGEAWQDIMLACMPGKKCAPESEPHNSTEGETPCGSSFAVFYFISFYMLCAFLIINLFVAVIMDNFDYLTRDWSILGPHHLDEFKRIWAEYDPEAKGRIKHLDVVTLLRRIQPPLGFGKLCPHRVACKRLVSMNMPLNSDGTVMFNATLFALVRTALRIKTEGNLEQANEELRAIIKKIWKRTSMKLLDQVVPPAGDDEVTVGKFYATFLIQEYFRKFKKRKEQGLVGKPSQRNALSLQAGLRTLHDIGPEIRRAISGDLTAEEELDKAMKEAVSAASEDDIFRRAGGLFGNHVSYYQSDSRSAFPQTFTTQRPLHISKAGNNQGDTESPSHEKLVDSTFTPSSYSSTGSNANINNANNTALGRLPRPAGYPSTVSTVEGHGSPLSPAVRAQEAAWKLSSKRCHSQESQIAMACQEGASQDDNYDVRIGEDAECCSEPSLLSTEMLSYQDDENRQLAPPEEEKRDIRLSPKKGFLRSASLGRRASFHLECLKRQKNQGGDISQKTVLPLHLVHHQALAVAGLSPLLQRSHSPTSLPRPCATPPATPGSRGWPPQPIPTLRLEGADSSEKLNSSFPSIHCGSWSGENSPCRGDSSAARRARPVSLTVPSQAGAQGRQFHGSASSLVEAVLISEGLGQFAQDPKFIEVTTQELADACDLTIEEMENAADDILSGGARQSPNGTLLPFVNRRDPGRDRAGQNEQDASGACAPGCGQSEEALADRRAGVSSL

COC(=O)N1C(=O)N=C(C)C(C(=O)OC(C)C)[C@@H]1c1cccc([N+](=O)[O-])c1 (some centres not stated)
IC50: 2480 nM

COC(=O)C1C(C)=NC(=O)N(C(=O)OC(C)C)C1c1cccc([N+](=O)[O-])c1 (configuration not stated)
IC50: 2480 nM
